In ChEMBL document CHEMBL4732206, “Novel diaryl-2H-azirines: Antitumor hybrids for dual-targeting tubulin and DNA” (Eur J Med Chem, 2021):
The source made the active and inactive calls. The calls are words filed in the database; no cut-off is given here.

Assays:
[1] = tested on: A2780; test: Antiproliferative activity against human A2780 cells assessed as reduction in cell viability incubated for 48 hrs by MTT assay; format: functional, cell-based; details: A2780, 48 h
How it was run: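 Cells were grown in DMEM with 10% FBS and penicillin/streptomycin at 37 °C and 5% CO2. They were seeded for 24 h, then treated with graded concentrations for 48 h. MTT (5 mg/mL) was added for a further 4 h at 37 °C. Formazan was dissolved in DMSO and absorbance read at 570 nm. IC50 was taken from the concentration-response curve.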

[2] = Inhibition of pig brain tubulin polymerization by spectrophotometry; set-up: species or system Sus scrofa
[3] = target: Tubulin (Homo sapiens) (UniProt P68371+Q9H4B7+P0DPH7+P68366+Q13509+Q71U36+P04350+Q3ZCM7+P07437+P68363+Q9BQE3+Q6PEY2+Q13885+Q9BVA1+Q9BUF5); test: Inhibition of tubulin polymerization in human HeLa cells assessed as disorganisation of microtubule at 100 to 200 nM incubated for overnight by DAPI staining based immunofluorescence assay; format: cell-based; details: dose 100-200 nM
How it was run: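 HeLa cells were exposed overnight to a range of compound concentrations, with DMSO as the negative control. Cells were fixed in methanol, permeabilised with 0.1% Triton X-100 and blocked in 3% BSA for 1 h. They were probed with anti-α-tubulin monoclonal antibody overnight at 4 °C, then an Alexa 488 secondary antibody. Nuclei were stained with DAPI for 10 min at room temperature, and cells were imaged by confocal fluorescence microscopy.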

[4] = tested on: Jurkat; test: Induction of DNA damage in human Jurkat cells assessed as increase in DNA lesion incubated for 48 hrs by comet assay; format: functional, cell-based; details: dose 100-400 nM
How it was run: (§1)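 Jurkat cells were exposed to graded concentrations, MMC 200 nM positive control or DMSO for 48 h at 37 °C, with work done in darkness. Cells were embedded in LM agarose on comet slides and lysed for 2 h at 4 °C. Slides were unwound in 1 mM EDTA/200 mM NaOH for 30 min, electrophoresed at 25 V for 15 min, stained with ethidium bromide and imaged by fluorescence microscopy. Tail moment was scored.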

[5] = tested on: Jurkat; test: Induction of DNA damage in human Jurkat cells assessed as upregulation of Bax protein expression incubated for 48 hrs by Western blot analysis; format: functional, cell-based; details: dose 2-8 µM
[6] = tested on: Jurkat; test: Induction of DNA damage in human Jurkat cells assessed as upregulation of GADD45alpha protein expression incubated for 48 hrs by Western blot analysis; format: functional, cell-based; details: dose 2-8 µM
[7] = tested on: HeLa; test: Induction of apoptosis in human HeLa cells assessed as early apoptotic cells at 2 uM incubated for 48 hrs by annexin-V-FITC and PI staining based flow cytometry analysis (reference value: 2.25 %); format: functional
[8] = tested on: HeLa; test: Induction of apoptosis in human HeLa cells assessed as late apoptotic cells at 2 uM incubated for 48 hrs by annexin-V-FITC and PI staining based flow cytometry analysis (reference value: 0.23 %); format: functional
[9] = tested on: HeLa; test: Induction of apoptosis in human HeLa cells assessed as necrotic cells at 2 uM incubated for 48 hrs by annexin-V-FITC and PI staining based flow cytometry analysis (reference value: 0.18 %); format: functional
[10] = tested on: HeLa; test: Induction of apoptosis in human HeLa cells assessed as viable cells at 4 uM incubated for 48 hrs by annexin-V-FITC and PI staining based flow cytometry analysis (reference value: 97.34 %); format: functional; details: read-out: Activity
[11] = tested on: HeLa; test: Induction of apoptosis in human HeLa cells assessed as viable cells at 8 uM incubated for 48 hrs by annexin-V-FITC and PI staining based flow cytometry analysis (reference value: 97.34 %); format: functional; details: read-out: Activity
[12] = tested on: HeLa; test: Induction of apoptosis in human HeLa cells assessed as early apoptotic cells at 8 uM incubated for 48 hrs by annexin-V-FITC and PI staining based flow cytometry analysis (reference value: 2.25 %); format: functional
[13] = tested on: HeLa; test: Induction of apoptosis in human HeLa cells assessed as late apoptotic cells at 8 uM incubated for 48 hrs by annexin-V-FITC and PI staining based flow cytometry analysis (reference value: 0.23 %); format: functional
[14] = tested on: HeLa; test: Induction of apoptosis in human HeLa cells assessed as upregulation of p53 protein expression by Western blot analysis; format: functional, cell-based; details: dose 2-8 µM
How it was run: (§2)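 HeLa cells were treated with graded concentrations or DMSO, washed in PBS and lysed. Protein was measured by BCA, separated by SDS-PAGE and transferred to PVDF. Membranes were blocked in 5% BSA/TBST, incubated with primary antibodies overnight at 4 °C, then with HRP secondary antibodies. Bands were detected by chemiluminescence.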

[15] = tested on: HeLa; test: Induction of apoptosis in human HeLa cells assessed as upregulation of PARP cleavage by Western blot analysis; format: functional, cell-based; details: dose 2-8 µM; how it was run: as §2
[16] = tested on: HeLa; test: Induction of cell cycle arrest in human HeLa cells assessed as increase in accumulation of cells at G2/M phase incubated for 24 hrs by PI staining based flow cytometry analysis; format: functional; details: dose 0.4-3.2 µM
How it was run: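 HeLa cells were grown for 24 h, then treated with graded concentrations or DMSO for 24 h. Cells were fixed in 75% ethanol at −20 °C overnight, treated with RNase A and stained with PI in PBS in the dark at room temperature. DNA content was measured by flow cytometry.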

[17] = tested on: HeLa; test: Induction of cell cycle arrest in human HeLa cells assessed as upregulation of p-histone-H3 protein expression at 0.8 to 3.2 uM by Western blot analysis; format: functional, cell-based; details: dose 0.8-3.2 µM; how it was run: as §2
[18] = tested on: HeLa; test: Induction of cell cycle arrest in human HeLa cells assessed as upregulation of cyclinB1 protein expression at 0.8 to 3.2 uM by Western blot analysis; format: functional, cell-based; details: dose 0.8-3.2 µM; how it was run: as §2
[19] = tested on: HeLa; test: Induction of cell cycle arrest in human HeLa cells assessed as upregulation of BubR1 protein expression at 0.8 to 3.2 uM by Western blot analysis; format: functional, cell-based; details: dose 0.8-3.2 µM; how it was run: as §2
[20] = tested on: HeLa; test: Inhibition of colony formation in human HeLa cells incubated for 48 hrs followed by replacement with fresh medium and further incubation for 7 to 10 days by gentian violet staining based assay; format: functional, cell-based; details: dose 0.5-8 µM
How it was run: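 HeLa cells in six-well plates were grown for 24 h at 37 °C, then treated with graded concentrations or DMSO for 48 h. Medium was replaced with fresh medium for a further 7–10 days. Colonies were stained with gentian violet for 30 min, washed with PBS and counted relative to control.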

[21] = tested on: A2780; test: Antitumor activity against human A2780 cells xenografted in Balb/c mouse assessed as reduction in tumor weight at 25 to 50 mg/kg administered every two days; format: functional, organism-based; details: dose 25-50 mg/kg
How it was run: (§3)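 Nude mice carried A2780 cells implanted in PBS in the right flank. When tumors reached 100 mm³, mice were randomized into four groups (n = 10): vehicle, 25 or 50 mg/kg test compound, and PTX 10 mg/kg. Dosing was every two days; vehicle was 10% castor oil and 10% DMSO in PBS. Volume (π/6 × length × width²) and body weight were measured by caliper and scale at each dose. Tumors were excised and weighed at the end.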

[22] = Toxicity in Balb/c mouse xenografted with human A2780 cells assessed as effect on body weight at 25 to 50 mg/kg administered every two days; format: organism-based; details: in vivo, dose 25-50 mg/kg; how it was run: as §3
[23] = Toxicity in Balb/c mouse xenografted with human A2780 cells assessed as adverse effect at 25 to 50 mg/kg administered every two days; format: organism-based; details: in vivo, dose 25-50 mg/kg
[24] = tested on: Jurkat; test: Induction of DNA damage in human Jurkat cells assessed as increase in tail moment at 100 to 400 nM incubated for 48 hrs by comet assay; format: functional, cell-based; details: dose 100-400 nM; how it was run: as §1

**Q.** For `COc1ccc(C2N=C2c2cc(OC)c(OC)c(OC)c2)cc1F` (centres undefined), which IC50 [1] is on record?
**A.** 160 nM

**Q.** What about the IC50 [2] of the same compound?
**A.** 3300 nM

**Q.** And the inhibition [3]?
**A.** Active

**Q.** And the Activity [4]?
**A.** Dose-dependent effect

**Q.** And the Activity [5]?
**A.** Dose-dependent effect

**Q.** What about the Activity [6] of the same compound?
**A.** Dose-dependent effect

**Q.** And the Activity [7]?
**A.** 18.98%

**Q.** And the Activity [8]?
**A.** 5.72%

**Q.** And the Activity [9]?
**A.** 0.65%

**Q.** What about the viability at 4 µM [10] of the same compound?
**A.** 63.5%

**Q.** And the viability at 8 µM [11]?
**A.** 39.6%

**Q.** What about the Activity [12] of the same compound?
**A.** 50.47%

**Q.** And the Activity [13]?
**A.** 7.79%

**Q.** What about the Activity [14] of the same compound?
**A.** Dose-dependent effect

**Q.** What about the Activity [15] of the same compound?
**A.** Dose-dependent effect

**Q.** And the Activity [16]?
**A.** Dose-dependent effect

**Q.** And the Activity [17]?
**A.** Active

**Q.** And the Activity [18]?
**A.** Active

**Q.** And the Activity [19]?
**A.** Active

**Q.** What about the inhibition [20] of the same compound?
**A.** Dose-dependent effect

**Q.** And the Activity [21]?
**A.** Active

**Q.** And the Activity [22]?
**A.** Non-Toxic

**Q.** What about the Activity [23] of the same compound?
**A.** Non-Toxic

**Q.** And the Activity [24]?
**A.** Active
